# Key:
# [1] = Half life in SCID mouse at 10 mg/kg, po; format: ADME, organism-based; parameters: dose 10 mg/kg, route oral; settings: in vivo
# How it was run: (§1)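 Mouse PK. IV via the lateral tail vein in 3% DMSO/30% Solutol/67% PBS, or oral gavage in 100% PEG400, 100 μL dose volume, after an overnight fast. Trunk blood was taken from three mice per time point over 6 h. Plasma was acetonitrile-precipitated and analysed by LC-MS/MS. Parameters were derived noncompartmentally.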
# [2] = Half life in cynomolgus monkey at 1 mg/kg, iv; format: ADME, organism-based, Macaca fascicularis; parameters: dose 1 mg/kg, route intravenous; settings: in vivo
# How it was run: (§2)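 Dog and monkey PK. IV 0.5 mL/kg in 40% HPβCD via the saphenous vein. Oral dosing was 1 mL/kg by gavage in dogs and 2 mL/kg by nasogastric tube in monkeys, after an overnight fast. Serial femoral-vein blood was taken into heparin over 24 h. Plasma was acetonitrile-precipitated and analysed by LC-MS/MS. Parameters were noncompartmental, n = 3, mean ± SEM.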
# [3] = Cmax in CD-1 mouse at 10 mg/kg, po; format: ADME, organism-based; parameters: dose 10 mg/kg, route oral; settings: in vivo; how it was run: as §1
# [4] = Plasma clearance in CD-1 mouse at 1 mg/kg, iv; format: ADME, organism-based; parameters: dose 1 mg/kg, route intravenous
# How it was run: (§3)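 Mouse IV PK: lateral tail vein dosing, 100 μL in 3% DMSO/30% Solutol/67% PBS; trunk blood from three mice per time point over 6 h. Plasma precipitated with acetonitrile, drug quantified by LCMS/MS against internal standard; noncompartmental analysis.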
# [5] = Oral bioavailability in Beagle dog at 10 mg/kg; format: ADME, organism-based, Canis lupus familiaris; settings: in vivo
# How it was run: (§4)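 PK: overnight-fasted animals. Rat oral gavage 5 mL/kg in 40% HPβCD, serial tail-vein blood over 6 h. Dog oral gavage 1 mL/kg, monkey nasogastric 2 mL/kg, femoral-vein blood over 24 h. Plasma protein-precipitated with acetonitrile, LCMS/MS with internal standard; noncompartmental analysis, individual animals n = 3, mean ± SEM.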
# [6] = AUC (0 to 12 hrs) in rat 100 mg/kg, po; format: ADME, organism-based; parameters: time < 12 hr, dose 100 mg/kg, route oral; settings: plasma
# How it was run: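 Rat oral dose escalation at 10, 30, 55 and 100 mg/kg. Gavage at 5 mL/kg in 40% HPβCD after an overnight fast. Serial tail-vein blood was drawn into heparinized tubes. Plasma was protein-precipitated with acetonitrile and assayed by LC-MS/MS. Cmax and AUC0–12 were derived noncompartmentally; n = 2 at 10 mg/kg.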
# [7] = tested on: Mus musculus; test: Toxicity in SCID mouse xenografted with human KARPAS299 cells expressing NPM-ALK assessed as overt toxicity at 10 to 30 mg/kg, po bid; format: organism-based, KARPAS-299; parameters: dose 10-30 mg/kg, route oral; settings: in vivo
# How it was run: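 Female SCID/beige mice (6–8 weeks), Karpas-299 cells implanted sc in left flank; at ~600 mm³ randomized (8–10/group), dosed orally in PEG400, 100 μL, b.i.d. for 12 days. Body weight every 2–3 days; plasma and tumor sampled 2 h after final dose, drug by LCMS/MS; Mann–Whitney rank sum statistics.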
# [8] = Tmax in Beagle dog at 10 mg/kg, po; format: ADME, organism-based, Canis lupus familiaris; parameters: dose 10 mg/kg, route oral; settings: in vivo; how it was run: as §4
# [9] = Plasma clearance in Sprague-Dawley rat at 1 mg/kg, iv; format: ADME, organism-based; parameters: dose 1 mg/kg, route intravenous
# How it was run: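 IV PK: rats via lateral tail vein (1 mL/kg; 3% DMSO/30% Solutol/67% PBS), serial tail-vein blood over 6 h. Dogs and monkeys via saphenous vein (0.5 mL/kg in 40% HPβCD), femoral-vein blood over 24 h. Acetonitrile protein precipitation, LCMS/MS; noncompartmental parameters from individual animals, n = 3, mean ± SEM.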
# [10] = biological target: Ribosomal protein S6 kinase alpha-6 (Homo sapiens, UniProt Q9UK32); test: Inhibition of human Rsk4
# Chain of Ribosomal protein S6 kinase alpha-6 (Q9UK32 whole entry): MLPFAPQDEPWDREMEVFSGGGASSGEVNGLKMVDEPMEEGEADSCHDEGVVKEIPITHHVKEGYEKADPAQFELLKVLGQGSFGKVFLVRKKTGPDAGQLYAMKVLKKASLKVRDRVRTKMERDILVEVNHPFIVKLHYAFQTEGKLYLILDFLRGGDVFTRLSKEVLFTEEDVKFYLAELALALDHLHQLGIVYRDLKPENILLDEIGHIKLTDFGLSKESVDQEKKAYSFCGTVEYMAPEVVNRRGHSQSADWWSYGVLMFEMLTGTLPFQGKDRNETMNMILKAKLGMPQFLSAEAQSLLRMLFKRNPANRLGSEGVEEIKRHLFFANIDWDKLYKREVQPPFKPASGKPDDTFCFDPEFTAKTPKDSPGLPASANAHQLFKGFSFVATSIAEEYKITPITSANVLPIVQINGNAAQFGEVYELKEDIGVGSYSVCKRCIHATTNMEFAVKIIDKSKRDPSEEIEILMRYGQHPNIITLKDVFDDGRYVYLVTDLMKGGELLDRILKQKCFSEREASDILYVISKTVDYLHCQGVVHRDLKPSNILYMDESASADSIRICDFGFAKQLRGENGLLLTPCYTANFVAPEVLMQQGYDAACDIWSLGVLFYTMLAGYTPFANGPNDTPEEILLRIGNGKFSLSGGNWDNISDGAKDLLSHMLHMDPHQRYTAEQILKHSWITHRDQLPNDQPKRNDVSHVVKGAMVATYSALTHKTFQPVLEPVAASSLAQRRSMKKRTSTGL
# How it was run: (§5)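 Millipore KinaseProfiler activity assays on a 259-kinase panel; kinases inhibited by ≥90% at 1 μM then taken to full IC50 determination.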
# [11] = biological target: Serine/threonine-protein kinase Chk2 (Homo sapiens, UniProt O96017); settings: 1 uM
# Chain of Serine/threonine-protein kinase Chk2 (O96017 whole entry): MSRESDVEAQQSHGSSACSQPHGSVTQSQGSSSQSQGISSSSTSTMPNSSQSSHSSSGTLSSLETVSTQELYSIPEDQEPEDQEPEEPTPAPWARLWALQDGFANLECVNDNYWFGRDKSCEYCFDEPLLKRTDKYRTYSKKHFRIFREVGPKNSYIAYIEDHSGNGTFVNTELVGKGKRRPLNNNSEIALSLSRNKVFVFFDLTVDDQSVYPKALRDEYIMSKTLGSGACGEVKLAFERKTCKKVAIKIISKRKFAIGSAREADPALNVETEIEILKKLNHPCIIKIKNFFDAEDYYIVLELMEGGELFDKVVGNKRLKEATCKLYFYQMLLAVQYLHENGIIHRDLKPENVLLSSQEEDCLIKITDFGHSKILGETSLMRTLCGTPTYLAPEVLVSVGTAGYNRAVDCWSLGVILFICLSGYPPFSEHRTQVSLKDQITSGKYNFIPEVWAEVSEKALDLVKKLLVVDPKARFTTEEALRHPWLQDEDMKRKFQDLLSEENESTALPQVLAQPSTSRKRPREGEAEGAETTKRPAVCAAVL
# [12] = Tmax in cynomolgus monkey at 10 mg/kg, po; format: ADME, organism-based, Macaca fascicularis; parameters: dose 10 mg/kg, route oral; settings: in vivo; how it was run: as §4
# [13] = biological target: Focal adhesion kinase 1 (Homo sapiens, UniProt Q05397); settings: 1 uM
# [14] = Half life in Sprague-Dawley rat at 1 mg/kg, iv; format: ADME, organism-based; parameters: dose 1 mg/kg, route intravenous; settings: in vivo
# How it was run: (§6)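 Rat PK. IV via the lateral tail vein, 1 mL/kg in 3% DMSO/30% Solutol/67% PBS, or oral gavage at 5 mL/kg in 40% HPβCD, after an overnight fast. Serial tail-vein blood was taken into heparin over 6 h. Plasma was acetonitrile-precipitated and analysed by LC-MS/MS. Parameters were noncompartmental, n = 3, mean ± SEM.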
# [15] = Cmax in Beagle dog at 10 mg/kg, po; format: ADME, organism-based, Canis lupus familiaris; parameters: dose 10 mg/kg, route oral; settings: in vivo; how it was run: as §2
# [16] = biological target: Protein-tyrosine kinase 6 (Homo sapiens, UniProt Q13882); settings: 1 uM
# Chain of Protein-tyrosine kinase 6 (Q13882 whole entry, looked up): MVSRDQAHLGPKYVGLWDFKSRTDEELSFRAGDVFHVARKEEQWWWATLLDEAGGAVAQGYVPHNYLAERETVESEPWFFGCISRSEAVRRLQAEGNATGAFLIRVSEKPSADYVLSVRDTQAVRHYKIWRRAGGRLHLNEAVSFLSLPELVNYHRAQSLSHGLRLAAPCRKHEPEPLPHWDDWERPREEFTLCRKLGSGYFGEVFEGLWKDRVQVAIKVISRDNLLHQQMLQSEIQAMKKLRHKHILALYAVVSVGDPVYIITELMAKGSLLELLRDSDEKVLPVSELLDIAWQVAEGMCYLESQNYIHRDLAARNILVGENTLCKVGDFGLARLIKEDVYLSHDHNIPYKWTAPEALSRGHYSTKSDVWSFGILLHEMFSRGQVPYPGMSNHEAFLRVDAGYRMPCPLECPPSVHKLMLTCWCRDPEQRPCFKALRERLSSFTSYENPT
# [17] = AUC in Sprague-Dawley rat at 10 mg/kg, po; format: ADME, organism-based; parameters: dose 10 mg/kg, route oral; settings: plasma; how it was run: as §6
# [18] = AUC in cynomolgus monkey at 10 mg/kg, po; format: ADME, organism-based, Macaca fascicularis; parameters: dose 10 mg/kg, route oral; settings: plasma; how it was run: as §2
# [19] = biological target: T1, Vascular endothelial growth factor receptor 3 (Homo sapiens, UniProt P35916); test: Inhibition of human Flt4; how it was run: as §5
# T1 sequence (P35916 whole entry): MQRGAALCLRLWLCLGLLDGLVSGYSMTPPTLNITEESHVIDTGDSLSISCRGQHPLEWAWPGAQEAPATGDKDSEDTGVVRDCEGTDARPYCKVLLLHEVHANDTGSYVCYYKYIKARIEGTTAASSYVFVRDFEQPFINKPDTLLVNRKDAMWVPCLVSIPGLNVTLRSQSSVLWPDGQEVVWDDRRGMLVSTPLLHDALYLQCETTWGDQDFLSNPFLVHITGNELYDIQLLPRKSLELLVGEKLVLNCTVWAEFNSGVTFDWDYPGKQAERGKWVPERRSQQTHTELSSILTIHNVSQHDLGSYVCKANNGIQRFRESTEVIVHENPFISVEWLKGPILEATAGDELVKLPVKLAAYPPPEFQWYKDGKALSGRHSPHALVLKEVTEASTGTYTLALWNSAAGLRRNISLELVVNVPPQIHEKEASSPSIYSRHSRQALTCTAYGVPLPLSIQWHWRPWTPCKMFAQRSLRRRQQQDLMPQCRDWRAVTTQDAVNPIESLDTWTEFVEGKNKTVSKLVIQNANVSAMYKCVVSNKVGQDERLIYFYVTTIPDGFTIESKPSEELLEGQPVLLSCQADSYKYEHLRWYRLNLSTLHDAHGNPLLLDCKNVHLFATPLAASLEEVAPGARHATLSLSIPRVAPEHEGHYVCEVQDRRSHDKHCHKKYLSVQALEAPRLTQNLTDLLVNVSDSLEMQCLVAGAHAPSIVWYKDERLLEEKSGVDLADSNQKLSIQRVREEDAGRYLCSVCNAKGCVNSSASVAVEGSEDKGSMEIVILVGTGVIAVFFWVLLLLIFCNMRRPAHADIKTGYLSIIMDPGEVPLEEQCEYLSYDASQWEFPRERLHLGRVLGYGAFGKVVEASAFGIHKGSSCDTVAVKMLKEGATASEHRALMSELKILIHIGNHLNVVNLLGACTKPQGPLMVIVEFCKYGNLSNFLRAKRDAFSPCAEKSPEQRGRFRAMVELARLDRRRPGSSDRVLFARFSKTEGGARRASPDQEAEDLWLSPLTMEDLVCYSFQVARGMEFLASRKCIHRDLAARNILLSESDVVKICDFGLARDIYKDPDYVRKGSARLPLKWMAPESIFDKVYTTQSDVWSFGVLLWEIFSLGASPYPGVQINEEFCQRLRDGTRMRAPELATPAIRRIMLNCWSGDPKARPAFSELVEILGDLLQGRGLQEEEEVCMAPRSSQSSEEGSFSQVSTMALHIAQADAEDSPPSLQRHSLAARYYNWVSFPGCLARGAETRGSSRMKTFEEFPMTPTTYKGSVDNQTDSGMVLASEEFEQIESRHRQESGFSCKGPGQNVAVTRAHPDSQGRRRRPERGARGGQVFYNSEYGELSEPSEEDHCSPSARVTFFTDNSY
# [20] = AUC in CD-1 mouse at 1 mg/kg, iv; format: ADME, organism-based; parameters: dose 1 mg/kg, route intravenous; settings: plasma; how it was run: as §1
# [21] = AUC in Beagle dog at 10 mg/kg, po; format: ADME, organism-based, Canis lupus familiaris; parameters: dose 10 mg/kg, route oral; settings: plasma; how it was run: as §2
# [22] = Plasma concentration in SCID mouse xenografted with human KARPAS299 cells expressing NPM-ALK at 30 mg/kg, po after 24 hrs by LC-MS/MS analysis; format: ADME, organism-based, KARPAS-299; parameters: dose 30 mg/kg, route oral
# How it was run: (§7)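 Pharmacodynamic study: SCID mice bearing subcutaneous Karpas-299 xenografts given single 30 mg/kg oral dose; plasma drug levels measured by LCMS/MS, reported as mean ± SEM.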
# [23] = tested on: KARPAS-299; test: Antitumor activity against human KARPAS299 cells expressing NPM-ALK xenografted in SCID mouse assessed as tumor regression administered as po bid for 12 days; format: functional, organism-based
# How it was run: (§8)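 Female SCID/beige mice, 6–8 weeks old, implanted sc in the left flank with exponentially growing Karpas-299 cells. At about 600 mm³ tumours, mice were randomized (8–10/group) and given PEG400 vehicle or compound orally b.i.d., 100 μL, for 12 days. Tumour volume (0.5236LW(L+W)/2) and body weight were recorded every 2–3 days; Mann–Whitney test. Plasma and tumour levels were measured by LC-MS/MS 2 h after the final dose, mean ± SEM.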
# [24] = Drug level in SCID/beige mouse tumor xenografted with human KARPAS299 cells expressing NPM-ALK at 30 mg/kg, po bid after 2 hrs post last dose by LC-MS/MS analysis; format: ADME, organism-based, Neoplasm, KARPAS-299; parameters: dose 30 mg/kg, route oral; settings: read-out: Drug uptake; how it was run: as §8
# [25] = Plasma concentration in SCID mouse xenografted with human KARPAS299 cells expressing NPM-ALK at 30 mg/kg, po after 2 hrs by LC-MS/MS analysis; format: ADME, organism-based, KARPAS-299; parameters: dose 30 mg/kg, route oral; how it was run: as §7
# [26] = biological target: Activated CDC42 kinase 1 (Homo sapiens, UniProt Q07912); settings: 1 uM
# Chain of Activated CDC42 kinase 1 (Q07912 whole entry, looked up): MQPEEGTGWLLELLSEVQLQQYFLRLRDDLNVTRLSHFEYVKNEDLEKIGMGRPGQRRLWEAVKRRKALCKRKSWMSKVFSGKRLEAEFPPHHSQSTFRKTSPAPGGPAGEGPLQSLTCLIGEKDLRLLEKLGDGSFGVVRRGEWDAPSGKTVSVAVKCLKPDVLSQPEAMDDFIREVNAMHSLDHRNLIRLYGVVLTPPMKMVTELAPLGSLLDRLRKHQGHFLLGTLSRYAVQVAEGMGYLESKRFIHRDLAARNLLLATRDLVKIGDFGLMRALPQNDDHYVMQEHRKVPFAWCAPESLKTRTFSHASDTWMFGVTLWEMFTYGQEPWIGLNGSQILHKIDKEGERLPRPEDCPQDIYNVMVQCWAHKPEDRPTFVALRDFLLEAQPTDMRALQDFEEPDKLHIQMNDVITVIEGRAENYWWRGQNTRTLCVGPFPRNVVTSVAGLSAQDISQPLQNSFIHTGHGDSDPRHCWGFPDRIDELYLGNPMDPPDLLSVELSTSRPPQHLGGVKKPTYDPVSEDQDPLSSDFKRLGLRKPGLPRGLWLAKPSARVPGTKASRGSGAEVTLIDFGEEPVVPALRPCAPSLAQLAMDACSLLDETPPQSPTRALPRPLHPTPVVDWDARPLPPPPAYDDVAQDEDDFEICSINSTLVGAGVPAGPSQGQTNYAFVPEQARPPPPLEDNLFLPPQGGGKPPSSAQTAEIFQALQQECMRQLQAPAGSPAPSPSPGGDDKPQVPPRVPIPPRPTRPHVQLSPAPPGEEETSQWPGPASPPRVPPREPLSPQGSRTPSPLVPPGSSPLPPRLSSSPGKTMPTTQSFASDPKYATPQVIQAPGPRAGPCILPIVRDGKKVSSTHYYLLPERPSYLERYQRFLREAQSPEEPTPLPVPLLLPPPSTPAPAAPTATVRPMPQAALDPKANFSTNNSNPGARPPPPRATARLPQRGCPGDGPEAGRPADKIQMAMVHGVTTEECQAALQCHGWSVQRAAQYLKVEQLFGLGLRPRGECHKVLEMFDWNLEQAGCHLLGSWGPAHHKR
# [27] = Plasma clearance in SCID mouse at 1 mg/kg, iv; format: ADME, organism-based; parameters: dose 1 mg/kg, route intravenous; how it was run: as §3
# [28] = AUC in Sprague-Dawley rat at 1 mg/kg, iv; format: ADME, organism-based; parameters: dose 1 mg/kg, route intravenous; settings: plasma; how it was run: as §6
# [29] = Drug level in SCID/beige mouse tumor xenografted with human KARPAS299 cells expressing NPM-ALK at 10 mg/kg, po bid after 2 hrs post last dose by LC-MS/MS analysis; format: ADME, organism-based, Neoplasm, KARPAS-299; parameters: dose 10 mg/kg, route oral; settings: read-out: Drug uptake; how it was run: as §8
# [30] = biological target: T1, Vascular endothelial growth factor receptor 3; settings: 1 uM
compound,measurement,setting,value
COc1c(Nc2ncc(Cl)c(N[C@H]3[C@@H](C(N)=O)[C@@H]4C=C[C@H]3C4)n2)ccc2c1CC[C@@H](N1CCOCC1)CC2,half-life,[1],1.8 h
same,half-life,[2],1.2 h
same,Cmax,[3],880 ng/mL
same,clearance,[4],29 mL/min/kg
same,bioavailability,[5],52%
same,AUC(0-t) at 12 h,[6],38200 ng·h/mL
same,Activity,[7],Non-toxic
same,Tmax,[8],0.8 h
same,clearance,[9],17 mL/min/kg
same,IC50,[10],19 nM
same,inhibition,[11],> 90%
same,Tmax,[12],4.7 h
same,inhibition,[13],> 90%
same,half-life,[14],0.9 h
same,Cmax,[15],427 ng/mL
same,inhibition,[16],> 90%
same,AUC,[17],4830 ng·h/mL
same,AUC,[18],954 ng·h/mL
same,IC50,[19],48 nM
same,AUC,[20],584 ng·h/mL
same,AUC,[21],2130 ng·h/mL
same,concentration at 24 h,[22],12 ng/mL
same,Activity,[23],Dose-dependent effect
same,concentration at 2 h,[24],4040 ng/g
same,concentration at 2 h,[25],4180 ng/mL
same,inhibition,[26],> 90%
same,clearance,[27],6 mL/min/kg
same,AUC,[28],989 ng·h/mL
same,concentration at 2 h,[29],686 ng/g
same,inhibition,[30],> 90%

# Reference: ChEMBL document CHEMBL2062375, “Discovery of an orally efficacious inhibitor of anaplastic lymphoma kinase” (J Med Chem, 2012)
